Source: the RNAGym collection of RNA variant scans (doi:10.1126/science.aae0568)
Fewer inactive variants are shown than the library holds.

B1: tRNA (parent)
chain: GUUCCGUUGGCGUAAUGGUAACGCGUCUCCCUCCUAAGGAGAAGACUGCGGGUUCGAGUCCCGUACGGAACG

Variants of: B1
Test: yeast fitness relative to wild type (ratio to wild type); higher = fitter; tRNA-Arg(CCU), competitive growth, 37 C, YPD
Summary of the method: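 A pool of Saccharomyces cerevisiae strains, each with a tRNA-Arg(CCU) gene variant at the native genomic locus, was competed in YPD at 37°C for 24 hours across six parallel replicates. The variants had been chemically synthesised at a 3% per-site mutation rate over 69 sites, and gene amplicons before and after competition were read by 100-nucleotide paired-end sequencing. Darwinian fitness relative to wild type rested on changes in genotype frequencies. Genotypes required ≥ 100 starting reads, and estimates < 0.5 were set to 0.5.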

Variant | yeast fitness
GUUCCGUUCGCGUGAUGGUAACGCGUCUCCCUCCUAAGGAGAAGACUGCGGGUUCGAGUCCCGUAUGGAACG [G9C A14G C66U] | ≤ 0.5
GUUCCGUUCGCGUGAUGGUAACGCGUCUCCCUCCUAAGGAGAAGACUGCGGCUUCGAGUACCGUACGGAACG [G9C A14G G52C C60A] | ≤ 0.5
GUUCCGUUCGCGUGAGGGUAACACGUCUCCCUACUAAGGAGAAAACUGCGGGUUCGAGUCCCGUAUGGAACG [G9C A14G U16G G23A C33A G44A C66U] | ≤ 0.5
GUUCCGUUCGCGUUAUGGUAACGCGUCUCCCUCCUAAGGAGGAGACUGCGGGUUCGAGUCCCGUACGGAACG [G9C A14U A42G] | ≤ 0.5
GUUCCGUUCGCGUUAUGGUAACGGGUCUCCCUCCGAAGGAGAAGACUGCCGGUUCGAGUCCCGUACGGAACG [G9C A14U C24G U35G G50C] | ≤ 0.5
GUUCCGUUCGCGUUAUGGUAACGCGUGUUCCUCCUAAGGAGAAGAUUGCGGGUUCGAGUGCCGUACGGAACG [G9C A14U C27G C29U C46U C60G] | 0.596
GUUCCGUUCGCGUUAUGGUAACGCGUCUCCCUCCUAAGGAGAAGACUCCGGGUUCGAGUCCCGUACGGUACG [G9C A14U G48C A69U] | ≤ 0.5
GUUCCGUUCGCGUACUGGUAACGCGUCUACCUCCUAAGGAGAAGACUGCGGGUUCGAAUCGCGUACGGAUCG [G9C A15C C29A G58A C61G A70U] | ≤ 0.5
GUUCCGUUCGCGUACUGGUAACGCGUCUCCCUCGUAAGGAGAAGACUGCGGGUUCGAGUCCCGUACGGAACG [G9C A15C C34G] | ≤ 0.5
GUUCCGUUCGCGUACUGGUAACGCGUCUCCCUCCUAAGGAGAAGACUGCGGCUUCGAGUCCCGUACGGAACG [G9C A15C G52C] | ≤ 0.5
GUUCCGUUCGCGUACUGGUAACGCGUCUCCCUCCCAAGGAGAAGACUGCGGGUUCGAGACCCGUACGGAACG [G9C A15C U35C U59A] | 0.605
GUUCCGUUCGCGUAGUGGUAACGCGUCUCCCUCCUAAGGAGAAGACUGCGGGUUCGAGUCCCGUACGGAACG [G9C A15G] | 0.633
GUUCCGUUCGCGUAGUGGUAGCGCGUCUCCCUCCUAAGGAGAAGACUGGGGGUUCGAGUACCGUACGGAACG [G9C A15G A21G C49G C60A] | ≤ 0.5
GUUCCGUUCGCGUAGUGGUAUCGCGUCUCCCUCCUAAGGAGAAGACUGCGGGUUCAGGUCCCGUACAGAACG [G9C A15G A21U G56A A57G G67A] | 0.593
GUUCCGUUCGCGUAUUGGUAACGUGUCUCCCUCCUAAGGAGAAGACUGCGGGGUCGAGUCCGGUACGGAACG [G9C A15U C24U U53G C62G] | ≤ 0.5
GUUCCGUUCGCGUAUUGGUAACGCGUCUCCUUCCCAAGGAGAAGACUGCGCGUUCAAGUCCGGUACGGAACG [G9C A15U C31U U35C G51C G56A C62G] | ≤ 0.5
GUUCCGUUCGCGUAUUGGUAACGCGUCUCCCUCCUAAGGAGAAGACUGCGGGUUCGAGUGGCGUACGCAACG [G9C A15U C60G C61G G68C] | ≤ 0.5
GUUCCGUUCGCGUAUCGGUAACGCGUCUCCCUCCUUAGGAGAAGACUGCGGGUUCGAGUCCCGUACGGCACG [G9C A15U U16C A36U A69C] | ≤ 0.5
GUUCCGUUCGCGUAUUGGUAACGCGUCGCCCUCCUAAGGAGUAGACUGCGGGUUCGAGUCCCGUACGGAACG [G9C A15U U28G A42U] | ≤ 0.5

Variant | yeast fitness
GUUCCGUUCGCGUAUUGGUAACGCGUCGCCCUCCUAAGGAGAAGACUGCGGGUUGGAGUCCCGUACGGUACG [G9C A15U U28G C55G A69U] | 0.599
GUUCCGUUCGCGUAAUGGUCACGCGUUUCCCUCCUAAGAAGAAGACUGCGGGUUCAACUCCCGUACGGAACG [G9C A20C C27U G39A G56A G58C] | ≤ 0.5
GUUCCGUUCGCGUAAUGGUCACGCGUCUCCCUCCUAAGGAGAAGACUGCGGGUUCGAGUCCCGUAAGGAACG [G9C A20C C66A] | 0.601
GUUCCGUUCGCGUAAUGGUCACGCGUCUCCCUCCUAAGGAGAAGACUGCGGGUUCGAGUCCCGUACCGAACG [G9C A20C G67C] | 0.537
GUUCCGUUCGCGUAAUGGUGACGCGUCUCCCUCCUAAGGAGAAGACUGCGGGUUCGAGUCCCGUACGGAACG [G9C A20G] | 0.668
GUUCCGUUCGCGUAAUGGUGACGCGUCUCCCUCCUUAGGAGAAGACUGCGGGUUCGAGUCCCGUACGGAACG [G9C A20G A36U] | ≤ 0.5
GUUCCGUUCGCGUAAUGGUGACGCGUCUCCCUCCUAAGGAGUACACUGCCGGUUCGAGUCCCGUACGGAACG [G9C A20G A42U G44C G50C] | ≤ 0.5
GUUCCGUUCGCGUAAUGGUGACGCGUCUCCCUCCCGAGGAGAAGACUGCGGGUUCGAAUCCCGUACAGAACG [G9C A20G U35C A36G G58A G67A] | ≤ 0.5
GUUCCGUUCGCGUAAUGGUUACGCGUCUCCCUCCUAAGGAGAAGACUGCGGGUUCGAGUCCCGUACGGAACG [G9C A20U] | 0.667
GUUCCGUUCGCGUAAUGGUUACGCGUCACCCUCCUAAGGAGAAGACUGCGGGUUCGAGUCCCGUACGGAACG [G9C A20U U28A] | 0.535
GUUCCGUUCGCGUAAUGGUACCGCGUCUUCCUCCUAAGGAGAAGACUGCGGGUUCGAGUCCCGUACGGAACG [G9C A21C C29U] | ≤ 0.5
GUUCCGUUCGCGUAAUGGUAGCGCGUCUCCCUCCUAAGGAGAAGACUGCGGGUUCGAGUCCCGUACGGUACG [G9C A21G A69U] | 0.512
GUUCCGUUCGCGUAAUGGUAGCGCGUCUCCCUCCUAAGGAGAAGACUGCGGGUUCGAGUACCGUACGGAACG [G9C A21G C60A] | ≤ 0.5
GUUCCGUUCGCGUAAUGGUAGCGCGUCUCCCUCCUAAGGAGAAGACUGCGGGUUCGAGUCCCGUAUGGUACG [G9C A21G C66U A69U] | ≤ 0.5
GUUCCGUUCGCGUAAUGGUAGCGCGUCUCCCUCCUAAGGAGAACACCGCGGGUUCGAGUCCCGUACGGAACG [G9C A21G G44C U47C] | ≤ 0.5
GUUCCGUUCGCGUAAUGGUAUCGCGUUUCCCUCCUAAGGAGAAAACUGCGGGUUCGAGUCCCGUAUGGAACG [G9C A21U C27U G44A C66U] | 0.602
GUUCCGUUCGCGUAAUGGUAUCGCGUCUCCCUCCUAAGGAGAAGACUGCGGGUACGAGUCCCGUACGGAGCG [G9C A21U U54A A70G] | ≤ 0.5
GUUCCGUUCGCGUAAUGGUAACGCGUCUCCCUCCUCAGGAGAAGACUGGGGGUUCGAGUCCCGUGCGGAACG [G9C A36C C49G A65G] | 0.681
GUUCCGUUCGCGUAAUGGUAACGCGUCUCCCUCCUUAGGAGAAGCCUGCGGAUUCGAGUCCCGUACGGAACG [G9C A36U A45C G52A] | ≤ 0.5
